LMPTP inh: LMPTP phosphatase inhibitors, primary screen, biochemical, fluorescence intensity, uHTS. AID 651560, 2012. Low molecular weight phosphotyrosine protein phosphatase (Homo sapiens), P24666. inhibition, % at 20 µM. recombinant LMPTP-A, OMFP fluorogenic substrate. 360,000 tested, 0.22% active;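 active = compounds that cut the enzyme signal by at least half of the control window in the single-dose screen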;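 note: plate controls were DMSO wells with enzyme plus substrate for no effect and substrate without enzyme for full effect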
Target sequence (P24666 whole entry, looked up): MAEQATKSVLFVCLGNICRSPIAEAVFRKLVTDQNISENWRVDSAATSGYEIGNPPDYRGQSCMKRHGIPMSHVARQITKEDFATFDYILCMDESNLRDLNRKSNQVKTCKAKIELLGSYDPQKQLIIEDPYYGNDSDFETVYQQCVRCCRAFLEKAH
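Buffer or medium: Bis-Tris pH 6.0, DTT, detergent; Assay system: LMPTP-A enzyme; Quantity: 0.625 nM enzyme; Detection: endpoint fluorescence intensity; Times: 50 min dark incubation at room temperature; Controls: substrate-only low control, DMSO enzyme-plus-substrate high control; Doses: single 20 µM dose; Read-out: percent inhibition versus substrate-only and uninhibited controls; Reagent: 400 µM OMFP.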
Scp-1 inhibitor: Scp-1 phosphatase inhibitors, primary screen, biochemical, colorimetric, uHTS. Recombinant Scp1, phosphopeptide, malachite green phosphate absorbance. 340,000 tested, 0.88% active. inhibition, % at 20 µM. Carboxy-terminal domain RNA polymerase II polypeptide A small phosphatase 1 (Homo …;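 active = inhibition above about 50% at 20 µM, limit read from the data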;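 note: plate controls were DMSO wells with enzyme for no effect and wells lacking enzyme for full effect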
Target sequence (Q9GZU7 76-261 limits assumed): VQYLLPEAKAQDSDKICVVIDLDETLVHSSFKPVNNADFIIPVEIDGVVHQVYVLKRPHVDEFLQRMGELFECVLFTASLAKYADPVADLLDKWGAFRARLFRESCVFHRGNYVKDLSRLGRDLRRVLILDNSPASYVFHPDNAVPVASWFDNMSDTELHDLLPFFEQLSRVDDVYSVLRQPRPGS
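Incubation: 45 min enzyme reaction at room temperature / System: truncated SCP-1 phosphatase (76-261aa) / Reagent: Phospho 17-mer peptide substrate / Buffer or medium: Acidic Tris acetate buffer with magnesium and detergent / Signal: absorbance at 630 nm / Doses: one concentration, 20 µM, with 1.0% DMSO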
SUMO1 PPI mod: modulators of SUMO1 protein-protein interactions, primary screen, biochemical, uHTS; Small ubiquitin-related modifier 1 (Homo sapiens), P63165; 360,000 tested, 0.33% active; inhibition, % at 20 µM; SUMO1 binding to a labelled peptide, TR-FRET, 1 h; in the data active = inhibition above about 37%
Target sequence (P63165 whole entry, looked up): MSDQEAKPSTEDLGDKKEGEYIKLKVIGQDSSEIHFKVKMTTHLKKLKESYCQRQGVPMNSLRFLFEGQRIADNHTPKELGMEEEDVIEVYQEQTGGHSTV
NadD inh: inhibitors of S. aureus NadD, primary screen, biochemical, colorimetric, uHTS | Nicotinate-nucleotide adenylyltransferase NadD (Staphylococcus aureus N315) | purified NadD enzyme, colorimetric absorbance read-out | inhibition, % at 20 µM | 360,000 tested, 0.78% active | AID 602399, 2012; in the data active = inhibition above about 26%
STEP block: STEP phosphatase inhibitors, primary screen, biochemical, fluorescence intensity, uHTS. recombinant STEP, OMFP fluorogenic substrate. inhibition, % at 20 µM. 360,000 tested, 0.25% active. AID 588621, 2011;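 active = inhibition at 20 µM, scaled per plate between control wells, above about 37%, limit read from the data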;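 note: 0% = DMSO with enzyme and substrate and 100% = substrate only without enzyme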
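System: STEP phosphatase, cell-free reaction; Buffer or medium: Bis-Tris pH 6.0 buffer with DTT, detergent; Incubation: 20 min at room temperature, dark; Measured by: fluorescence, 480/540 nm.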
DNMT1 block: human DNMT1 methyltransferase inhibitors, primary screen, biochemical, molecular beacon, fluorescence, HinP1I cleavage, uHTS; inhibition (reported as % activation of signal), % at 10 µM; 360,000 tested, 0.83% active; in the data active = inhibition above about 50%
NadD conf: inhibitors of S. aureus NadD, confirmation, biochemical, colorimetric, single concentration | inhibition, % at 20 µM | purified S. aureus NadD, colorimetric enzyme assay | 2,000 tested, 13% active | shares compounds with NadD inh; in the data active = inhibition mostly above about 42%, no sharp cut-off; inactive = mostly below about 42%
* = called active by the depositor; . = no result shown. Compounds with a hit are over-represented: about 2.3% of the library has one in this group of screens.

SMILES	LMPTP inh	Scp-1 inhibitor	SUMO1 PPI mod	NadD inh	STEP block	DNMT1 block	NadD conf
COc1ccc(S(=O)(=O)N2CCCC2CNC(=O)C(=O)Nc2cccc(F)c2)cc1 (configuration not stated)	1.1	-10.5	-5.9	-5.8	-1.3	-3.2	.
O=C1CC(=C2c3ccccc3-c3ccccc32)C(=O)N1CCN1CCN(c2ccccc2)CC1	1.4	5.7	-3.6	38.2*	4.1	11.9	27.2
O=C(Nc1nnc(-c2ccc3c(c2)CCCC3)o1)c1ccc(Cl)cc1Cl	1.6	-9.1	23.0	35.9*	0.9	3.1	23.9
O=C(NC(=S)NNC(=O)[C@H]1C[C@@H]1c1ccccc1)c1ccc(F)cc1	0.3	-7.8	0.2	1.6	-0.3	5.3	.
Cc1cccc(NC(=O)CSCC(=O)Nc2ccccc2N2CCCC2)c1	-4.5	3.4	-12.5	-3.2	-3.2	-6.8	.
O=S(c1ccccc1O)S(=O)c1ccccc1O (configuration not stated)	2.6	35.9	10.5	39.2*	1.1	17.3	68.0*
C/C(CC1CC(C)OC1=O)=N\NC(N)=S (configuration not stated)	-1.1	-0.9	0.7	1.5	0.2	1.4	.
Cc1sc2ncnc(N3CCC(C(=O)Nc4sc5c(c4C(N)=O)CCC(C)C5)CC3)c2c1C (configuration not stated)	3.3	5.8	-2.1	30.5*	1.4	-13.9	10.7
COc1ccc(Nc2nnc(SC(C(=O)Nc3ccc(OC)c(Cl)c3)c3ccccc3)s2)cc1 (configuration not stated)	4.9	2.7	2.3	32.1*	-2.0	-21.5	47.5
Cc1ccc(N=c2ssnc2Cl)cc1	47.0	0.6	-7.5	15.3	7.1	-1.0	.
CCc1ccc(C2=NNC(=Nc3cccc(S(=O)(=O)N(C)C)c3)SC2)cc1	1.9	9.2	12.8	34.1*	6.7	-25.6	24.2
N#Cc1ccc(-c2nc3c4ccccc4ccn3c2CC2CCCCC2)cc1	3.5	.	-3.4	20.0	.	.	.
Cc1ccc(C(=O)/C=C/c2ccc(-c3ccc(C)cc3)o2)cc1	0.2	-10.1	0.1	34.4*	-1.5	3.5	4.4
CC1Cc2ccccc2N1Cc1nc2scc(-c3cccs3)c2c(=O)[nH]1 (configuration not stated)	3.4	-13.2	9.3	46.0*	-2.6	-11.4	-4.5
C#CCN(C[C@H]1[C@H](OC(=O)Nc2cccs2)[C@H](OC(=O)Nc2cccs2)C[C@H]2C(=O)N(c3ccccc3)C(=O)[C@@H]12)S(=O)(=O)c1ccc(C)cc1	1.6	.	-2.0	35.0*	3.1	-6.8	50.5*
Cc1cc(=O)oc2cc(OCc3ccc(C(=O)OCC(=O)N(C)C4CCS(=O)(=O)C4)cc3)ccc12 (configuration not stated)	0.4	-10.6	1.9	-3.1	-3.6	0.5	.
COc1ccc(-c2cc(CNc3nc(NC(C)C)nc4cc(-c5ccccc5)sc34)on2)cc1	7.3	.	-15.0	34.3*	11.9	-13.6	21.3
COc1cccc(C(=O)Nc2nnc(S(=O)(=O)N(C)Cc3ccc(F)cc3)s2)c1	1.3	-6.9	6.4	29.9*	-2.0	-7.6	15.9
Fc1ccc2[nH]c3c(c2c1)CN(C(=S)NCc1ccccc1)CC3	2.1	-7.3	10.2	-7.9	5.0	-7.8	.
COc1cc(/C=C/C(=O)CC(=O)/C=C/c2ccc(O)c(OC)c2)ccc1O	4.7	-3.5	-1.9	56.5*	-22.8	-27.6	51.8*
O=C1C(=O)c2ccccc2C(O)=C1c1ccccc1F	-0.7	-12.8	-28.6	-4.8	3.1	-2.5	.
Cc1sc2ncnc(N3CCC(C(=O)Nc4ccc(Cl)c(Cl)c4)CC3)c2c1C	-4.0	7.1	-10.6	41.6*	-2.4	-3.3	8.9
O=C(NC1CCCCC1)N(c1ccccc1)c1nnc(-c2cccc([N+](=O)[O-])c2)s1	0.9	.	-4.5	1.7	2.6	-6.0	.
CC(C)N(C(=O)CSc1nnc(-c2cc3ccccc3cc2O)n1Cc1ccco1)C(C)C	-0.4	-4.7	-1.1	-3.4	0.6	3.6	.
O=[N+]([O-])c1ccc(O)c(-c2nc(-c3ccccc3)c(-c3cccs3)[nH]2)c1	6.2	0.4	2.7	34.4*	0.7	-22.2	10.1
SMILES	LMPTP inh	Scp-1 inhibitor	SUMO1 PPI mod	NadD inh	STEP block	DNMT1 block	NadD conf
COc1ccc2ccccc2c1/C=N/NC(=O)c1nnn(-c2nonc2N)c1C(C)C	6.3	-3.5	-10.4	33.4*	-2.5	-7.6	41.7*
O=c1[nH]c(C2CCCN(S(=O)(=O)c3ccccc3Cl)C2)nc2c1nnn2Cc1ccc2c(c1)OCCO2 (configuration not stated)	4.2	-2.3	7.5	37.4*	0.9	-4.8	35.1
Cc1cc(C)cc(C(=O)N2CCN(c3ccccn3)CC2)c1	-0.9	-6.5	-0.7	4.5	-1.5	-0.3	.
O=C(O)c1cc(NC(=O)c2cccc(N3C(=O)c4ccccc4C3=O)c2)cc(C(=O)O)c1	-2.0	-6.7	-5.0	-4.2	-1.3	1.4	.
O=C(NCc1ccccc1)c1cccc2c1C(=O)c1ccc(/C=C/c3ccccc3)cc1S2(=O)=O	1.5	-8.2	-18.7	33.7*	3.1	16.0	-5.7
CC(=O)Nc1ccc2c3c(cccc13)C(=O)N(c1ccccc1)C2=O	0.1	-7.5	-6.1	-0.7	-2.2	0.5	.
Cc1ccccc1NCC(=O)N/N=C/c1ccc([N+](=O)[O-])cc1	0.7	-2.7	-29.8	-2.5	-2.3	1.9	.
Cc1ccccc1N1CCN(CCN2C(=O)CC(=C3c4ccccc4-c4ccccc43)C2=O)CC1	1.2	-2.2	-7.2	30.6*	-0.7	5.3	39.0
CCC(=O)c1ccc(OCC(=O)OCC(=O)N2c3ccccc3NC(=O)C2(C)C)cc1	1.2	9.4	12.0	-1.1	5.1	9.0	.
CCOc1ccc(C(=O)Nc2nnc(NC(=S)Nc3ccccc3)s2)cc1	-1.8	-14.4	2.9	35.1*	-1.8	-6.5	11.4
